Source: article PMC3171643 (ACS combinatorial science, 2011)

How the values were obtained:
[1] = target: GST-Cn (catalytic domain of human Cn) (Homo sapiens, UniProt Q08209); assay type: binding; settings: Cn 5 μM, TMR-labeled peptide 100 nM
Method in brief: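 Human Cn catalytic domain as a GST fusion, expressed in E. coli BL21 and glutathione-Sepharose purified. Single-bead-released TAMRA-labeled cyclic peptide (100 nM) was incubated with 5 μM GST-Cn for 2 h at room temperature in 20 mM HEPES pH 7.4, 150 mM NaCl, 2 mM magnesium acetate, 0.1% BSA. Anisotropy was read at ex 545/em 585 nm and expressed as % increase over the peptide without Cn.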

[2] = target: Cn; settings: cited from earlier work
[3] = target: Calcineurin (Homo sapiens) (UniProt Q08209); settings: cited from earlier work

For CN(C)c1ccc2c(-c3ccccc3C(=O)[O-])c3ccc(N(C)C)cc3[o+]c2c1 [free TMR, tetramethylrhodamine], the “percentage of FA increase (relative to the control without Cn)” value [1] was “less than 20%”.
For MAPGHPVIVITGPHEE, the Kd ([2]; VIVIT peptide binding to Cn) is listed as 500 nM and the “fold higher affinity for Cn than the native sequence” value [2] is listed as 50 fold.
For VIVIT peptide, the Kd [3] is listed as 500 nM.
